Results from different studies.
Protocols differ between the studies behind these lines.
PPARA: Peroxisome proliferator-activated receptor alpha (PPARA, Homo sapiens, UniProt Q07869)
Tumor necrosis factor receptor superfamily member 9: Tumor necrosis factor receptor superfamily member 9 (Homo sapiens, UniProt Q07011)
gag-pol integrase: Gag-Pol polyprotein, integrase (gag-pol, Human immunodeficiency virus 1, UniProt P12497)
CYP2D6: Cytochrome P450 2D6 (CYP2D6, Homo sapiens, UniProt P10635)

SMILES	target	assay	system	conditions	measurement	result
O=S(=O)(O)C(F)(F)C(F)(F)OC(F)(C(F)(F)F)C(F)(F)OC(F)C(F)(F)F (stereo not drawn)	PPARA	reporter gene, agonist, luciferase			EC50	24 µM
CCCC[C@@H]1NC(=O)[C@H](Cc2ccc(O)cc2)NC(=O)[C@@H]2CCCN2C(=O)[C@H](CC(=O)O)NC(=O)[C@H](C)NC(=O)[C@H](Cc2ccccc2)NC(=O)[C@@H]2CSCCC(=O)N3CN(CN(C3)C(=O)CCSC[C@@H](C(=O)N[C@@H](C)C(N)=O)NC1=O)C(=O)CCSC[C@H](NC(C)=O)C(=O)N[C@@H](CC(C)(C)C)C(=O)N1CCC[C@H]1C(=O)N[C@@H](CCC(=O)O)C(=O)N[C@H](CCCCNC(=O)CCc1cn(CCOCCOCCOCCOCCOCCC(=O)N[C@H]3CSCCC(=O)N4CN5CN(C4)C(=O)CCSC[C@H](NC(=O)[C@@H](CCC(=O)O)NC(=O)[C@H](Cc4cccc6ccccc46)NC(=O)[C@@H]4CCCN4C3=O)C(=O)N[C@@H](CC(C)C)C(=O)N[C@@H](CCCCNC(=N)N)C(=O)N[C@@H](CC(=O)O)C(=O)N[C@@H](Cc3c[nH]c4ccccc34)C(=O)N[C@@H](CO)C(=O)N[C@@H]([C@@H](C)O)C(=O)N3CCC[C@H]3C(=O)N3C[C@H](O)C[C@H]3C(=O)N[C@@H](Cc3c[nH]c4ccccc34)C(=O)N[C@H](C(N)=O)CSCCC5=O)nn1)C(=O)N1CCC[C@H]1C(=O)N[C@@H](Cc1ccc(O)cc1)C(=O)N2	Tumor necrosis factor receptor superfamily member 9	binding, SPR			Kd	0.0084 µM
O=C(O)[C@H](Cc1ccccc1)NC(=O)C1(c2ccc(-c3ccccc3)cc2)CCN(CCC(F)(F)F)CC1	gag-pol integrase	enzyme activity, inhibitor, TR-FRET			IC50	263 µM
Cc1c(Cc2ccc(C(F)(F)F)nc2)c[nH]c1C(=O)NC(C)c1cnn(C)c1 (stereo not drawn)	CYP2D6	enzyme activity, inhibitor	human, liver microsomes		IC50	12.7 µM
CC(c1ccccc1)n1cc(-c2ncccn2)c(=O)[nH]c1=O (stereo not drawn)	Hepatocyte growth factor receptor (MET, Homo sapiens, UniProt P08581)	binding			Kd	2.51 µM
Cc1c(C2(c3ccc(C(F)(F)F)nc3)CC2)c[nH]c1C(=O)NC(C)c1c[nH]cn1 (stereo not drawn)	CYP2D6	enzyme activity, inhibitor	human, liver microsomes		IC50	0.32 µM
Cc1cc(SCc2sc(-c3ccc(C(F)(F)F)c(F)c3)nc2C)ccc1OCC(=O)O	PPARA	reporter gene, agonist, luciferase			EC50	1.3 µM
O=C(O)C(F)(OC(F)(F)C(F)(F)C(F)(F)F)C(F)(F)F (stereo not drawn)	PPARA	reporter gene, agonist, luciferase			EC50	2.1 µM
CC(=O)N[C@@H](CC(C)C)C(=O)N[C@@H](CC(C)C)C(=O)N[C@@H](CC(C)C)C(=O)N[C@@H](CCCN=C(N)N)C(=O)N[C@H](C(=O)N[C@@H](CCCCN)C(=O)N[C@@H](CCCN=C(N)N)C(N)=O)C(C)C	Proprotein convertase subtilisin/kexin type 7 (Homo sapiens, UniProt Q16549)	enzyme activity, inhibitor			Ki	1.52 µM
O=C(O)[C@H](Cc1ccccc1)NC(=O)C1(c2ccccc2)CCN(Cc2ccccc2)CC1	gag-pol integrase	enzyme activity, inhibitor, TR-FRET			IC50	194 µM
Clc1ccc(N2CCN(Cc3c[nH]c4ncccc34)CC2)cc1	D(2) dopamine receptor (Drd2, Rattus norvegicus, UniProt P61169)	ligand displacement, radioligand		cell membranes	Ki	0.656 µM
CCCC[C@@H]1NC(=O)[C@H](Cc2ccc(O)cc2)NC(=O)[C@@H]2CCCN2C(=O)[C@H](CC(=O)O)NC(=O)[C@H](C)NC(=O)[C@H](Cc2ccccc2)NC(=O)[C@@H]2CSCCC(=O)N3CN(CN(C3)C(=O)CCSC[C@H](NC(C)=O)C(=O)N[C@@H](CC(C)(C)C)C(=O)N[C@@H](CCC(=O)O)C(=O)N[C@@H](CCC(=O)O)C(=O)N[C@H](CCCCNC(=O)CCc3cn(CCOCCOCCOCCOCCOCCC(=O)N[C@H]4CSCCC(=O)N5CN6CN(C5)C(=O)CCSC[C@H](NC(=O)[C@@H](CC(=O)O)NC(=O)[C@H](Cc5cccc7ccccc57)NC(=O)[C@@H]5CCCN5C4=O)C(=O)N[C@@H](CCSC)C(=O)N[C@@H](CCCCNC(=N)N)C(=O)N[C@@H](CC(=O)O)C(=O)N[C@@H](Cc4c[nH]c5ccccc45)C(=O)N[C@@H](CO)C(=O)N[C@@H]([C@@H](C)O)C(=O)N4CCC[C@H]4C(=O)N4C[C@H](O)C[C@H]4C(=O)N[C@@H](Cc4c[nH]c5ccccc45)C(=O)N[C@H](C(N)=O)CSCCC6=O)nn3)C(=O)N3CCC[C@H]3C(=O)N[C@@H](Cc3ccc(O)cc3)C(=O)N2)C(=O)CCSC[C@@H](C(N)=O)NC1=O	Tumor necrosis factor receptor superfamily member 9	binding, SPR			Kd	0.0096 µM
[Cd+2]	Protein phosphatase 1A (PPM1A, Homo sapiens, UniProt P35813, D239A)	enzyme activity, inhibitor, absorbance		pH 8	Ki	5.22 µM
O=C(O)c1cc[c]([Hg][Cl])cc1	Beta-lactamase TEM (bla, Escherichia coli, UniProt P62593)	enzyme activity, inhibitor			IC50	> 30 µM
CC(C)C[C@H](NC(=O)[C@H](Cc1ccccc1)NC(=O)[C@H](Cc1ccc(O)cc1)NC(=O)CNC(=O)[C@H](CCCCN)NC(=O)[C@H](CO)NC(=O)[C@H](CCC(N)=O)NC(=O)CNC(=O)[C@@H](NC(=O)[C@H](CO)NC(=O)[C@@H]1CCCN1C(=O)[C@H](CO)NC(=O)[C@H](CCC(N)=O)NC(=O)[C@H](Cc1ccc(O)cc1)NC(=O)[C@H](CCC(=O)O)NC(=O)[C@H](C)NC(=O)[C@H](CCCCN)NC(=O)[C@@H](N)Cc1ccccc1)C(C)C)C(=O)N[C@@H](Cc1ccccc1)C(=O)N[C@@H](CCCNC(=N)N)C(=O)N1CCC[C@H]1C(=O)N[C@@H](CCCNC(=N)N)C(=O)N[C@@H](CC(N)=O)C(N)=O	Neuromedin-U receptor 2 (NMUR2, Homo sapiens, UniProt Q9GZQ4)	inositol phosphate, agonist, TR-FRET			EC50	0.00024 µM
